Tests used:
[1] = system: Liver microsome; experiment: Drug metabolism in human liver microsomes assessed as BILR402 metabolite formation at 5 uM by LC-MS/MS analysis; type: ADME
Procedure, shortened: (§1)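 Pooled human liver microsomes, cytosol or S9 (1 mg/mL) were incubated with BILR 355 (5 μM final) in 0.05 M potassium phosphate pH 7.4 at 37 °C for 60 min. Microsomes and S9 received 2.5 mM NADPH.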

[2] = target: T1, Cytochrome P450 3A4 (Homo sapiens, UniProt P08684); experiment: Activity at recombinant CYP3A4 (unknown origin) expressed in baculovirus-infected insect cells treated with 10 uM BILR402 assessed as enzyme-mediated compound formation at 10 uM after 4 mins by LC-MS/MS analysis in presence of NADPH
T1 sequence (P08684 whole entry): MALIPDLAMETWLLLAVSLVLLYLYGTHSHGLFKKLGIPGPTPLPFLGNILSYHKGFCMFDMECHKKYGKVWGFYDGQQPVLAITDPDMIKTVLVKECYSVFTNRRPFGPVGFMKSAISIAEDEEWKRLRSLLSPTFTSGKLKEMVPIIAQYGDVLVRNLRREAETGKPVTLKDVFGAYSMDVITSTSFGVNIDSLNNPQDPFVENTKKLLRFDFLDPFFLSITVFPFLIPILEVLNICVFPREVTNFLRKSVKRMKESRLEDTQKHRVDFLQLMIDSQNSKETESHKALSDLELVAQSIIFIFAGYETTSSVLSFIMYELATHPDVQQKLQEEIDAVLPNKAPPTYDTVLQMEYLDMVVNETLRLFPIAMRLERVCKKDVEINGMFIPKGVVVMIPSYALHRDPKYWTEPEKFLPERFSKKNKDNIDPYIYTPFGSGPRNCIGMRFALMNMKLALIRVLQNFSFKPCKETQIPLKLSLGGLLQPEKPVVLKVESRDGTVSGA

[3] = Drug excretion in dog feces assessed as unchanged drug level; type: ADME, tissue-based, Canis lupus familiaris; settings: read-out: Drug excretion
[4] = target: T1, Cytochrome P450 3A4; experiment: Activity at recombinant CYP3A4 (unknown origin) expressed in baculovirus-infected insect cells treated with 1 uM BILR402 assessed as enzyme-mediated compound formation after 4 mins by LC-MS/MS analysis in presence of NADPH; type: ADME
Procedure, shortened: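 rCYP3A4 (5 pmol/mL) incubated with BILR 402 at 1 or 10 μM in 0.1 M potassium phosphate/5 mM MgCl2, pH 7.4, with NADPH at 37 °C. Remaining BILR 402 and BILR 355 formed were read at 4 min by LC-MS/MS against a labelled internal standard.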

[5] = Drug excretion in mouse feces assessed as unchanged drug level; type: ADME, tissue-based; settings: read-out: Drug excretion
[6] = system: Liver cytosol; experiment: Drug metabolism in human liver cytosol assessed as BILR402 metabolite formation at 5 uM by LC-MS/MS analysis; type: ADME, tissue-based; procedure, shortened: as §1
[7] = system: Liver microsome; experiment: Drug level in human liver microsomes treated with BILR402 at 1 uM by LC-MS/MS analysis in presence of CYP2C19 inhibitor ticlopidine; type: ADME
Procedure, shortened: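 BILR 402 (1 μM) was incubated with human liver microsomes (0.05 mg/mL) for 30 min with NADPH, with or without ticlopidine 20 μM final as CYP2C19 inhibitor. BILR 402 depletion and BILR 355 formation were measured by LC-MS/MS.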

[8] = Drug excretion in dog feces assessed as metabolite level; type: ADME, tissue-based, Canis lupus familiaris
[9] = system: Liver microsome; experiment: Drug metabolism in human liver microsomes assessed as BILR516 disproportionate human metabolite formation at 5 uM after 60 mins by LC-MS/MS analysis; type: ADME; settings: 1 h; procedure, shortened: as §1
[10] = Drug excretion in rat feces assessed as metabolite level; type: ADME, tissue-based
[11] = system: Liver cytosol; experiment: Drug metabolism in human liver cytosol assessed as BILR516 disproportionate human metabolite formation at 5 uM after 60 mins by LC-MS/MS analysis; type: ADME, tissue-based; settings: 1 h; procedure, shortened: as §1
[12] = Drug excretion in mouse feces assessed as metabolite level; type: ADME, tissue-based
[13] = Drug metabolism in human liver S9 fraction assessed as BILR402 metabolite formation at 5 uM by LC-MS/MS analysis; type: ADME, subcellular; settings: s9, 5 µM; procedure, shortened: as §1
[14] = Drug excretion in rat feces assessed as unchanged drug level; type: ADME, tissue-based; settings: read-out: Drug excretion
[15] = Drug metabolism in human liver S9 fraction assessed as BILR516 disproportionate human metabolite formation at 5 uM after 60 mins by LC-MS/MS analysis; type: ADME, subcellular; settings: s9, 1 h; procedure, shortened: as §1
[16] = Drug level in human liver S9 fraction treated with BILR402 at 10 uM by LC-MS/MS analysis in presence of NADPH; type: ADME, subcellular; settings: s9, 10 µM
Procedure, shortened: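 BILR 402 (10 μM final) was incubated with human liver S9 or cytosol (1 mg/mL protein) in 0.05 M potassium phosphate pH 7.4 at 37 °C. Runs were done with or without 2.5 mM NADPH. Samples at 10, 20, 30 and 60 min were quenched in nevirapine/acetonitrile, filtered and analysed by LC-MS/MS; duplicate.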

[17] = substrate: CCN1c2ncc(CCOc3ccnc4ccccc34)cc2C(=O)N(C)c2cccnc21; experiment: Drug metabolism in human liver cytosol assessed as aldehyde-oxidase-mediated BILR516 metabolite formation after 10 mins by Eadie-Hofstee plot analysis; type: ADME, tissue-based
Procedure, shortened: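 Human liver cytosol (0.1 mg/mL) was incubated with BILR 402 at 12 concentrations, 0.061–125 μM, for 10 min at 37 °C in 0.05 M potassium phosphate pH 7.4 without NADPH, within the linear range for protein and time. […] Apparent Km and Vmax were derived from the kinetic data.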

CCN1c2ncc(CCOc3cc[n+]([O-])c4ccccc34)cc2C(=O)N(C)c2cccnc21 [BILR 355]
Drug metabolism [1]: metabolite_not_detected
Drug metabolism [2]: 0.9 µM
dose excreted [3]: 0%
Drug metabolism [4]: 0.15 µM
dose excreted [5]: 0%
Drug metabolism [6]: metabolite_not_detected
Drug metabolism [7]: metabolite_detected
Drug excretion [8]: 72.5%
Drug metabolism [9]: metabolite_not_detected
Drug excretion [10]: 72.5%
Drug metabolism [11]: metabolite_not_detected
Drug excretion [12]: 72.5%
Drug metabolism [13]: metabolite_not_detected
dose excreted [14]: 0%
Drug metabolism [15]: metabolite_not_detected

CCN1c2ncc(CCOc3cc(=O)[nH]c4ccccc34)cc2C(=O)N(C)c2cccnc21
Drug metabolism [16]: metabolite_detected

B1: Aldehyde oxidase (Homo sapiens) (protein)
chain: MDRASELLFYVNGRKVIEKNVDPETMLLPYLRKKLRLTGTKYGCGGGGCGACTVMISRYNPITKRIRHHPANACLIPICSLYGAAVTTVEGIGSTHTRIHPVQERIAKCHGTQCGFCTPGMVMSIYTLLRNHPEPTLDQLTDALGGNLCRCTGYRPIIDACKTFCKTSGCCQSKENGVCCLDQGINGLPEFEEGSKTSPKLFAEEEFLPLDPTQELIFPPELMIMAEKQSQRTRVFGSERMMWFSPVTLKELLEFKFKYPQAPVIMGNTSVGPEVKFKGVFHPVIISPDRIEELSVVNHAYNGLTLGAGLSLAQVKDILADVVQKLPEEKTQMYHALLKHLGTLAGSQIRNMASLGGHIISRHPDSDLNPILAVGNCTLNLLSKEGKRQIPLNEQFLSKCPNADLKPQEILVSVNIPYSRKWEFVSAFRQAQRQENALAIVNSGMRVFFGEGDGIIRELCISYGGVGPATICAKNSCQKLIGRHWNEQMLDIACRLILNEVSLLGSAPGGKVEFKRTLIISFLFKFYLEVSQILKKMDPVHYPSLADKYESALEDLHSKHHCSTLKYQNIGPKQHPEDPIGHPIMHLSGVKHATGEAIYCDDMPLVDQELFLTFVTSSRAHAKIVSIDLSEALSMPGVVDIMTAEHLSDVNSFCFFTEAEKFLATDKVFCVGQLVCAVLADSEVQAKRAAKRVKIVYQDLEPLILTIEESIQHNSSFKPERKLEYGNVDEAFKVVDQILEGEIHMGGQEHFYMETQSMLVVPKGEDQEMDVYVSTQFPKYIQDIVASTLKLPANKVMCHVRRVGGAFGGKVLKTGIIAAVTAFAANKHGRAVRCVLERGEDMLITGGRHPYLGKYKAGFMNDGRILALDMEHYSNAGASLDESLFVIEMGLLKMDNAYKFPNLRCRGWACRTNLPSNTAFRGFGFPQAALITESCITEVAAKCGLSPEKVRIINMYKEIDQTPYKQEINAKNLIQCWRECMAMSSYSLRKVAVEKFNAENYWKKKGLAMVPLKFPVGLGSRAAGQAAALVHIYLDGSVLVTHGGIEMGQGVHTKMIQVVSRELRMPMSNVHLRGTSTETVPNANISGGSVVADLNGLAVKDACQTLLKRLEPIISKNPKGTWKDWAQTAFDESINLSAVGYFRGYESDMNWEKGEGQPFEYFVYGAACSEVEIDCLTGDHKNIRTDIVMDVGCSINPAIDIGQIEGAFIQGMGLYTIEELNYSPQGILHTRGPDQYKIPAICDMPTELHIALLPPSQNSNTLYSSKGLGESGVFLGCSVFFAIHDAVSAARQERGLHGPLTLNSPLTPEKIRMACEDKFTKMIPRDEPGSYVPWNVPI
Km [17]: 0.772 µM
Vmax [17]: 0.000337 µmol/min

From ChEMBL document CHEMBL3525945, “Metabolic switching of BILR 355 in the presence of ritonavir. II. Uncovering novel contributions by gut bacteria and aldehyde oxidase” (Drug Metab Dispos, 2012)
